Results published in ChEMBL document CHEMBL2010709, “Pinophilins A and B, inhibitors of mammalian A-, B-, and Y-family DNA polymerases and human cancer cell proliferation” (J Nat Prod, 2012).

How the values were obtained:
A549 = assay: Growth inhibition of human A549 cells after 24 hrs by WST-1 assay; assay type: functional; details: A549, 24 h
Procedure, shortened: (§1)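 Cancer cells were grown in McCoy's 5A with 10% FBS and penicillin/streptomycin, 37 °C, 5% CO2. Cells were seeded at 1 × 10^4 per well, cultured 12 h, then given compound (10 mM DMSO stock diluted in medium, 0.5% DMSO) for 24 h. WST-1 was added for 4 h and absorbance read at 450/630 nm. GI50 given as mean ± SE, five independent experiments.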

BALL-1 = assay: Growth inhibition of human BALL-1 cells after 24 hrs by WST-1 assay; assay type: functional; details: BALL-1, 24 h; procedure, shortened: as §1
HCT-116 = assay: Growth inhibition of against human HCT116 cells after 24 hrs by WST-1 assay; assay type: functional; details: HCT-116, 24 h; procedure, shortened: as §1
HeLa = assay: Growth inhibition of human HeLa cells after 24 hrs by WST-1 assay; assay type: functional; procedure, shortened: as §1
NUGC-3 = assay: Growth inhibition of human NUGC3 cells after 24 hrs by WST-1 assay; assay type: functional; details: NUGC-3, 24 h; procedure, shortened: as §1
[1] = Growth inhibition of HDF cells after 72 hrs by WST-1 assay; assay type: cell-based; details: human
Procedure, shortened: (§2)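 Normal cells (HDF, HUVEC) were grown in Eagle's MEM with 4.5 g/L glucose, 10% FCS, 5 mM L-glutamine and penicillin/streptomycin, 37 °C, 5% CO2. Cells were seeded at 1 × 10^4 per well, cultured 12 h, then exposed to compound (0.5% DMSO final) for 72 h. Viability was read by WST-1 at 450/630 nm. GI50 given as mean ± SE of five experiments.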

[2] = Growth inhibition of HUVEC cells after 72 hrs by WST-1 assay; assay type: cell-based; details: human; procedure, shortened: as §2

GI50 (A549): 200 nM | GI50 (HCT-116): 120 nM | GI50 (HeLa): 180 nM
SMILES: Nc1ccn([C@@H]2O[C@H](CO)[C@@H](O)[C@@H]2O)c(=O)n1 [CYTARABINE]
GI50 (BALL-1): 80 nM | GI50 (NUGC-3): 250 nM | GI50 at 72 h [1]: 250 nM | GI50 at 72 h [2]: 230 nM
